Experimental findings from paper PMC10798254 (Indian Journal of Nuclear Medicine : IJNM : The Official …, 2023) are described below.

The test system of data set [1] is metastatic pheochromocytoma and paraganglioma. Kind of data set: I-131 MIBG therapy of metastatic pheochromocytoma and paraganglioma. In kind it is in vivo, patients.
Data set [2] deals with medullary thyroid cancer. Kind of data set: 131I-mIBG therapy of medullary thyroid cancer. It counts as in vivo, patients. Put shortly: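 131I-mIBG given as dose-adjusted intravenous infusions in 100 ml 0.9% sodium chloride by syringe pump over 3 hours, at 30.5 to 120 mCi per dose. Twenty-three therapy doses in total, 1–4 per patient.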
The subject of data set [3] is carcinoma prostate. Kind of data set: Detection of metastatic disease in carcinoma prostate, PET-CT. It counts as in vivo, patients. The conditions noted are these: for detection rate, lymph nodes: 50 patients, head-to-head; for detection rate, skeletal metastases / detection rate, soft tissue metastases: in vivo.
The subject of data set [4] is Glioblastoma multiforme. The data set is described as follows: [64Cu]CuCl2 PET in glioblastoma multiforme. It counts as in vivo, patients.
Data set [5] deals with metastatic prostate cancer. Kind of data set: 99mTc-PSMA SPECT/CT vs 68Ga-PSMA PET/CT lesion detection. It counts as in vivo, patients. Put shortly: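 61 male patients with metastatic prostate cancer (mean age 67 ± 7.82 years) received i.v. 99mTc-PSMA, mean 12.82 ± 1.15 mCi. Anterior and posterior whole-body images were taken at 2.0 and 4.0 h on a dual-head gamma camera (matrix 256×1024, 12 cm/min). Lesion counts were compared against 68Ga-PSMA.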

The test system of data set [6] is estrogen receptor-positive (ER+) tumors. The data set is described as follows: Tumor localization of 99mTc-. It counts as in vivo.
The test system of data set [7] is BIRADS-V breast lesions. The data set is described as follows: 99mTc-MDM scintimammography. It counts as in vivo, patients. In outline: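 For labelling, 15–20 mCi sodium pertechnetate was added to the kit vial and made up to 1.5 ml with 0.9% NaCl. It was incubated 15–20 min, then 0.22 µm filtered. 15–20 mCi was injected i.v. under the gamma camera. Spot views (anterior/posterior and lateral prone) were taken at 10, 60 and 180 min, and uptake mean and SD calculated at each time.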

In data set [8] the test system is B16F10 cells. The data set is described as follows: Cell binding. In kind it is cell-based. The conditions noted are these: plateau after 30 minutes.
The test system of data set [9] is melanoma tumor (B16F10). The data set is described as follows: In-vivo biodistribution. Details: species or system C57BL6 mice. The settings on record: mouse.
Data set [10] deals with mCRPC with liver metastases. The data set is described as follows: [177Lu]Lu-PSMA-617 in mCRPC with liver metastases. In kind it is in vivo, patients.
Data set [11] can be described thus: Biodistribution and dosimetry of 177Lu-DOTA-rituximab. It counts as in vivo, patients. In outline: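 22 patients received a diagnostic administration, mean 288.6 MBq. Blood clearance, organ residence times and effective half-life were derived. Whole-body and organ (liver, spleen, kidneys, bone marrow) absorbed doses were expressed per MBq using OLINDA/EXM v2.1.1.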

On to `N=C(N)NCc1cccc([131I])c1` [I-131 MIBG, Metaiodobenzylguanidine], for which the “immediate side effect post therapy” value in [1] (20 patients) was “only one patient experienced severe vomiting”. In [1] (in vivo), the “patients with symptomatic relief” value is reported as 70% and the progressive disease is on record as 9/20. Besides, in [1] (~100mCi i.v. per therapy), the partial response is on record as 11/20. The “calcitonin levels remained stable” value in data set [2] (30.5 to 120 mCi per dose, 1-4 doses) is 8/13. In data set [2] (in vivo), the calcitonin levels progressed was 5/13, the “regression on repeat mIBG scans” value was 3/12 and the side effects result is reported as “no reported side effects”.
For the compound `[64Cu+2].[Cl-].[Cl-]` [^64CuCl2, 64-copper chloride], in data set [3], the “detection rate, lymph nodes” value turned out to be 79%; the “detection rate, skeletal metastases” value turned out to be 77.3%; the “detection rate, soft tissue metastases” value was 80.6%. Moreover, the SUVmax in data set [4] (first imaging, 2 patients) is 1.12. Besides, in data set [4] (in vivo), the tolerability entry is “well-tolerated”.
For the compound `O=C([O-])CN(CCN(CC(=O)[O-])Cc1cc(CCC(=O)NCCCCCC(=O)NCCCC[C@H](NC(=O)N[C@@H](CCC(=O)O)C(=O)O)C(=O)O)ccc1[O-])Cc1cc(CCC(=O)O)ccc1[O-].[68Ga+3].[OH3+]` [^68Ga-PSMA-11], in data set [3], the “detection rate, lymph nodes” value is given as 99%; the “detection rate, skeletal metastases” value turned out to be 99%; the “detection rate, soft tissue metastases” value was 85.4%.
`O=C([O-])CN(CCN(CC(=O)[O-])Cc1cc(CCC(=O)NCCCCCC(=O)NCCCC[C@H](NC(=O)N[C@@H](CCC(=O)O)C(=O)O)C(=O)O)ccc1[O-])Cc1cc(CCC(=O)O)ccc1[O-].[68Ga+3].[OH3+]` [^68Ga-PSMA] yielded a pelvic lesions detected in data set [5] (61 patients) of 341 lesions. In addition, in [5] (in vivo), the “extra pelvic distant metastatic lesions detected” value came out at 237 lesions and the total lesions detected is 578 lesions.
On to `CC12CCC3c4ccc(O)cc4CCC3C1CCC2(O)c1cn(CCNC(=O)CN(CCN(CCN(CC(=O)O)CC(=O)NCCn2cc(C3(O)CCC4C5CCc6cc(O)ccc6C5CCC43C)nn2)CC(=O)O)CC(=O)O)nn1` (stereo not drawn) [^99mTc[(EST)2DT], 5,8-bis(carboxymethyl)-13-(4-(3,17-dihydroxy-13-methyl-7,8,9,11,12,13,14,15,16,17-decahydro-6H-cyclopenta[α]phenanthren-17-yl)-1H-1,2,3-triazol-1-yl)-2-(2-(2-(4-(3,17-dihydroxy-13-methyl-7,8,9,11,12,13,14,15,16,17-decahydro-6H-cyclopenta[α]phenanthren-17-yl)-1H-1,2,3-triazol-1-yl)ethylamino)-2-oxoethyl)-10-oxo-2,5,8,11-tetraazatridecane-1-carboxylic acid, metal not drawn], for which, in [6] (at 2.0 hours), the T/M ratio came to 1.11 ± 0.34. Besides, the “increase in tumor localization” value in data set [6] (in vivo) is listed as “fivefold”.
For the compound DTPA-bis-methionine [^99mTc-MDM], the “mean Tu:Bkg ratio” value in data set [7] (Prone Lateral, 10min) was 1.89 ± 0.578; in data set [7] (Prone Lateral, 1hr), 1.95 ± 0.717; in data set [7] (Prone Lateral, 3hrs), 2.059 ± 0.728; in data set [7] (anterior view, 10min), 2.606 ± 0.601; in data set [7] (anterior view, 3hrs), 3.04 ± 1.114.
Consider [^90Y]Y-CHX-A”-DTPA-Bevacizumab, for which the binding in cells entry in data set [8] is given as “Approximately 32 ± 3%”. For the same compound, the accumulation in tumor in data set [9] worked out at 8.2 ± 2.7 % ID/g.
For [^177Lu]Lu-DOTA-Bevacizumab, the binding in cells result in data set [8] was “Approximately 32 ± 3%”. In data set [9], this compound yielded an accumulation in tumor of 8.2 ± 2.7 % ID/g.
Regarding [^177Lu]Lu-PSMA-617, the “Grade 3 anemia” value in data set [10] (2/18 patients) is reported as 11.1%. Also, the ORR in [10] (4/14 patients) is recorded as 28.6%. In data set [10] (4/16 patients, median cumulative 11.1 GBq over 1-7 cycles), the “best PSA-RR (PSA decline of ≥50%)” value turned out to be 25%. The “median OS” value in data set [10] (95% CI: 11.5-14.5) was found to be 13.0 months.
With ^177Lu-DOTA-rituximab, the effective half-life in data set [11] (22 patients) is given as 104.5 ± 22 h. Also, in data set [11] (OLINDA/EXM), the “mean WB radiation absorbed dose” value was 0.208 ± 0.03 mGy/MBq. Further, in data set [11] (in vivo), the “mean WB effective dose” value stood at 0.196 ± 0.05 mGy/MBq; the “mean radiation absorbed dose, bone marrow” value stood at 0.136 ± 0.02; the “mean radiation absorbed dose, kidneys” value was found to be 1.01 ± 0.42 mGy/MBq; the “mean radiation absorbed dose, liver” value is recorded as 0.613 ± 0.21 mGy/MBq. In addition, the “mean radiation absorbed dose, spleen” value in [11] (in vivo) came out at 1.68 ± 2 mGy/MBq.
